Data taken from ChEMBL document CHEMBL5712071, “BET bromodomain protein inhibition is a therapeutic option for medulloblastoma” (Oncotarget, 2013).
Calls of active or inactive are those of the source. The rule behind the calls is not given here.

How the values were obtained:
D341 cell line [1] = assay: Anti-proliferative activity against human D341 cells assessed as reduction in cell viability incubated for 48 hrs by MTT assay; format: functional, cell-based; details: D341, 48 h
Outline: (§1)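 Cells seeded in triplicate at 2 × 10^3 per well and allowed to adhere for 24h. JQ1 was given as serial dilutions in full medium, 1nM-6µM, from a 10 mM DMSO stock. Viability was read by MTT at each time point and IC50 derived from dose-response curves. Culture media were RPMI 1640/10% FCS for HD-MB3 (plus 1% NEAA), ONS-76, Daoy and UW-228, and EMEM/10% FCS for D-283 and D-341.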

Daoy [2] = assay: Anti-proliferative activity against human Daoy cells assessed as reduction in cell viability incubated for 96 hrs by MTT assay; format: functional, cell-based; outline: as §1
UW228 [3] = assay: Anti-proliferative activity against human UW228 cells assessed as reduction in cell viability incubated for 96 hrs by MTT assay; format: functional, cell-based; details: UW228, 96 h; outline: as §1
UW228 [4] = assay: Induction of apoptosis in human UW228 cells assessed as increase in population of cells in sub-G1 phase at 500 nM incubated for 72 hrs by ELISA; format: functional, cell-based
Outline: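 Cell death ELISA on ONS-76 or UW-228 cells seeded 2 × 10^3 per well in triplicate and allowed 24h to adhere. Treated with 500 nM JQ1 or DMSO for 72h, then apoptotic cell death measured by Cell Death Detection ELISA per kit protocol. Experiments repeated at least 3 times.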

D283 Med [5] = assay: Induction of apoptosis in human D283 cells assessed as increase in population of cells in G1 phase at 500 nM incubated for 72 hrs by ELISA; format: functional, cell-based
D341 cell line [6] = assay: Induction of apoptosis in human D341 cells assessed as increase in population of cells in G1 phase at 500 nM incubated for 72 hrs by ELISA; format: functional, cell-based
UW228 [7] = assay: Induction of apoptosis in human UW228 cells assessed as increase in population of cells in G1 phase at 500 nM incubated for 72 hrs by ELISA; format: functional, cell-based
HD-MB03 [8] = assay: Induction of apoptosis in human HD-MB03 cells assessed as increase in population of cells in G1 phase at 500 nM incubated for 72 hrs by ELISA; format: functional, cell-based
D341 cell line [9] = assay: Induction of apoptosis in human D341 cells assessed as increase in population of cells in sub-G1 phase at 500 nM incubated for 72 hrs by flow cytometry; format: functional, cell-based
Outline: (§2)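 Cells were cultured with 500 nM JQ1 or DMSO control, trypsinised and washed 3 times in PBS. DNA was stained with propidium iodide for 15 min and DNA content analysed by flow cytometry to give G1 and sub-G1 fractions.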

UW228 [10] = assay: Induction of apoptosis in human UW228 cells assessed as increase in population of cells in sub-G1 phase at 500 nM incubated for 72 hrs by flow cytometry; format: functional, cell-based
Outline: (§3)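 PI flow cytometry: cells seeded in triplicate, adhered 24h, then exposed to 500 nM JQ1 or DMSO control (methods give 48h culture, legend gives 72h). Harvested by trypsin, washed 3 times in PBS, stained with propidium iodide 15 min, DNA content read by flow cytometry. Sub-G1 fraction taken as apoptotic. Experiments repeated at least 3 times.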

HD-MB03 [11] = assay: Induction of apoptosis in human HD-MB03 cells assessed as increase in population of cells in sub-G1 phase at 500 nM incubated for 72 hrs by flow cytometry; format: functional, cell-based; outline: as §3
Daoy [12] = assay: Induction of apoptosis in human Daoy cells assessed as increase in population of cells in G1 phase at 500 nM incubated for 72 hrs by flow cytometry; format: functional, cell-based; outline: as §2
HD-MB03 [13] = assay: Induction of apoptosis in human HD-MB03 cells assessed as increase in population of cells in G1 phase at 500 nM incubated for 72 hrs by flow cytometry; format: functional, cell-based; outline: as §2
D283 Med [14] = assay: Induction of senescence in human D283 cells assessed as increase in population of cells in G1 phase at 500 nM incubated for 72 hrs by fluorometric SA-beta-gal activity assay; format: functional, cell-based
Outline: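 Senescence read as fluorometric SA-β-gal activity. Cells seeded 2 × 10^3 per well in triplicate and allowed 24h to adhere, then exposed to 500 nM JQ1 or DMSO control for 72h. Assayed per kit protocol. Experiments repeated at least 3 times.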

HD-MB03 [15] = assay: Anti-proliferative activity against human HD-MB03 cells expressing dominant-negative TP53 mutant assessed as reduction in cell viability at 1 to 6000 nM incubated for 72 hrs by MTT assay; format: functional, cell-based; details: dose 1-6000 nM
Outline: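 HD-MB3 was stably transfected with pMSCV-puro-p53DD and selected in 2 μg/mL puromycin. Cells were seeded in triplicate at 2 × 10^3 per well with 24h adherence, then exposed to serially diluted JQ1 in full medium for 72h. Viability was read by MTT.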

HD-MB03 [16] = assay: Antitumor activity against human HD-MB03 cells xenografted in female athymic (nu/nu) mouse assessed as increase in mouse survival time at 50 mg/kg, ip for 28 days relative to untreated control; format: functional, organism-based; details: time 28.0 day
Outline: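 Female athymic nu/nu mice, 4 weeks old, received 2 × 10^7 HD-MB3 cells in Matrigel subcutaneously in the left flank. At 150–200 mm3 they were randomised, n=7 per group, to JQ1 50 mg/kg ip daily or vehicle for 28 days or until tumours exceeded 1000 mm3. Calipers were used, with volume = (breadth × length × height)/2. Time to 1000 mm3 was analysed by Kaplan-Meier.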

HD-MB03 [17] = assay: Inhibition of BRD4 female athymic (nu/nu) mouse xenografted with human HD-MB03 cells as reduction in MYC mRNA expression in tumor at 50 mg/kg, ip administered at 0, 12, 24 and 36 hrs over 2-day course by RT-PCR analysis; format: functional, organism-based
Outline: (§4)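 Same flank HD-MB3 xenografts in female nu/nu mice. Given 4 i.p. doses of JQ1 50 mg/kg (or DMSO) at 0, 12, 24 and 36h; tumours excised 4h after the last dose and snap-frozen. MYC measured by RT-PCR (mean ± S.D.) or western blot with β-actin loading control, 3 tumours per group.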

HD-MB03 [18] = assay: Inhibition of BRD4 female athymic (nu/nu) mouse xenografted with human HD-MB03 cells as reduction in MYC protein expression in tumor at 50 mg/kg, ip administered at 0, 12, 24 and 36 hrs over 2-day course by Western blot analysis; format: functional, organism-based; outline: as §4
[19] = target: Bromodomain-containing protein 4 (Homo sapiens) (UniProt O60885); details: HD-MB03, dose 500.0 nM, time 24.0 hrs
[20] = target: Bromodomain-containing protein 4 (Homo sapiens) (UniProt O60885); details: D341 cell line, dose 500.0 nM, time 24.0 hrs
[21] = target: Bromodomain-containing protein 4 (Homo sapiens) (UniProt O60885); details: UW228, dose 500.0 nM, time 72.0 hrs
[22] = target: Bromodomain-containing protein 4 (Homo sapiens) (UniProt O60885); details: HD-MB03, dose 500.0 nM, time 96.0 hrs
[23] = target: Bromodomain-containing protein 4 (Homo sapiens) (UniProt O60885); details: HD-MB03, dose 500.0 nM, time 12.0 hrs

With `Cc1sc2c(c1C)C(c1ccc(Cl)cc1)=N[C@@H](CC(=O)OC(C)(C)C)c1nnc(C)n1-2` the IC50 (D341 cell line [1]) was 924 nM, the IC50 (Daoy [2]) was over 1000 nM and the IC50 (UW228 [3]) was over 1000 nM. For the same compound, the Activity (UW228 [4]) was “Active”, the Activity (D283 Med [5]) was “Active” and the Activity (D341 cell line [6]) was “Active”. The Activity (UW228 [7]) was “Active”, the Activity (HD-MB03 [8]) was “Active” and the Activity (D341 cell line [9]) was “Active”. For the same compound, the Activity (UW228 [10]) was “Active”, the Activity (HD-MB03 [11]) was “Active” and the Activity (Daoy [12]) was “Active”. The Activity (HD-MB03 [13]) was “Active”, the Activity (D283 Med [14]) was “Active” and the Activity (HD-MB03 [15]) was “inactive”. For the same compound, the Activity (HD-MB03 [16]) was “Active”, the inhibition (HD-MB03 [17]) was “Active” and the inhibition (HD-MB03 [18]) was “Active”. The inhibition [19] was over 80%, the inhibition [20] was “Active” and the inhibition [21] was “Active”. The inhibition [22] was “inactive” and the inhibition [23] was “Active”.
